Assay results reported in ChEMBL document CHEMBL1629550 (Antimicrob Agents Chemother, 2008).
Active and inactive are the calls of the source. No cut-off for these calls is given here.

Columns and labels:
[1] = test system: Listeria monocytogenes; assay: Antibacterial activity against Listeria monocytogenes EGD-e in BALB/c mouse central nervous system listeriosis model assessed as increase in mouse survival at 50 mg/kg, ip administered 36 hrs postinfection every 12 hrs for 5 days; type: functional; settings: route intraperitoneal
Summary of the method: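 Female BALB/c mice, 7–8 weeks old, were infected i.v. via the tail vein with 1 × 10^5 EGD-e in 0.5 ml saline. From 36 h they received 50 mg·kg−1 i.p. in isotonic saline (0.1 ml) every 12 h for 5 days, with n = 20. Controls got saline (n = 5). Death was checked twice daily, and survivors were followed 2 months for relapse. Results were plotted as Kaplan-Meier estimates.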

[2] = Cmax in plasma in Listeria monocytogenes EGD-e infected BALB/c mouse central nervous system listeriosis model at 50 mg/kg, ip administered 36 hrs postinfection as single dose; type: ADME, organism-based; design: dose 50 mg/kg, route intraperitoneal
Summary of the method: (§1)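 Female BALB/c mice, 7–8 weeks old, were infected i.v. via the tail vein with 1 × 10^5 EGD-e. At 36 h they received one i.p. dose of 50 mg·kg−1 in isotonic saline. Groups of six were killed at 0–480 min. Blood-cleared brain homogenate and plasma were deproteinized with acetonitrile, with ciprofloxacin as internal standard, and analysed by reverse-phase HPLC with fluorescence detection (ex 290/em 550 nm). Cmax was read from the curves; AUC24 was calculated by the trapezoidal rule.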

[3] = test system: Listeria monocytogenes; assay: Antibacterial activity against Listeria monocytogenes EGD-e in BALB/c mouse central nervous system listeriosis model assessed as mouse survival at 50 mg/kg, ip administered 36 hrs postinfection every 12 hrs for 5 days measured after 2 months; type: functional, organism-based; design: dose 50 mg/kg
Summary of the method: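 BALB/c females were infected i.v. with 1 × 10^5 EGD-e. Starting 36 h after infection, they were dosed i.p. at 50 mg·kg−1 every 12 h for 5 days (n = 20); saline controls n = 5. Deaths were checked twice daily from 36 h post-infection. Survivors were followed for 2 months for relapse, and survival was analysed by Kaplan-Meier.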

[4] = test system: Listeria monocytogenes; assay: Antibacterial activity against Listeria monocytogenes EGD-e in BALB/c mouse central nervous system listeriosis model assessed as reduction in bacterial count in spleen at 50 mg/kg, ip administered 36 hrs postinfection as single dose measured within 1 hr; type: functional, organism-based; design: dose 50 mg/kg
Summary of the method: (§2)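 Female BALB/c mice (7–8 weeks) were infected i.v. with 1 × 10^5 EGD-e and given one i.p. dose of 50 mg·kg−1 at 36 h; saline was given to controls. Groups of three were sampled at 1, 6, 24 and 48 h. Blood and homogenized liver, spleen and brain were serially diluted 10-fold on BHI agar and counted after 24 h at 37°C. Results are mean ± SE log10 CFU/organ or per ml blood.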

[5] = AUC (24 hrs) in plasma in Listeria monocytogenes EGD-e infected BALB/c mouse central nervous system listeriosis model at 50 mg/kg, ip administered 36 hrs postinfection as single dose; type: ADME, organism-based; design: time < 24 hr, dose 50 mg/kg, route intraperitoneal; summary of the method: as §1
[6] = test system: Listeria monocytogenes; assay: Antibacterial activity against Listeria monocytogenes EGD-e in BALB/c mouse central nervous system listeriosis model assessed as reduction in bacterial count in liver at 50 mg/kg, ip administered 36 hrs postinfection as single dose measured within 1 hr; type: functional, organism-based; design: dose 50 mg/kg; summary of the method: as §2
[7] = test system: Listeria monocytogenes; assay: Antibacterial activity against Listeria monocytogenes EGD-e in BALB/c mouse central nervous system listeriosis model assessed as increase in mouse survival at 50 mg/kg, ip administered 36 hrs postinfection as single dose; type: functional; settings: route intraperitoneal
Summary of the method: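 Female BALB/c mice, 7–8 weeks old, were infected via the lateral tail vein with 1 × 10^5 EGD-e in 0.5 ml saline. At 36 h they received a single 50 mg·kg−1 i.p. dose in isotonic saline (0.1 ml), with n = 12. Controls got saline (n = 5). Death was checked twice daily from 36 h, and survivors were followed 2 months. Results were plotted as Kaplan-Meier estimates.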

[8] = test system: Listeria monocytogenes; assay: Antibacterial activity against Listeria monocytogenes EGD-e in BALB/c mouse central nervous system listeriosis model assessed as log reduction in bacterial CFU per ml of blood at 50 mg/kg, ip administered 36 hrs postinfection as single dose measured within 1 hr; type: functional; settings: route intraperitoneal; summary of the method: as §2
[9] = test system: Listeria monocytogenes; assay: Antibacterial activity against Listeria monocytogenes EGD-e in BALB/c mouse central nervous system listeriosis model assessed as reduction in bacterial count in liver at 50 mg/kg, ip administered 36 hrs postinfection as single dose measured within 6 hr; type: functional, organism-based; design: dose 50 mg/kg; summary of the method: as §2
[10] = test system: Listeria monocytogenes; assay: Antibacterial activity against Listeria monocytogenes EGD-e in BALB/c mouse central nervous system listeriosis model assessed as reduction in bacterial count in spleen at 50 mg/kg, ip administered 36 hrs postinfection as single dose measured within 6 hr; type: functional, organism-based; design: dose 50 mg/kg; summary of the method: as §2

Row | Structure (SMILES) | Activity [1] | Cmax [2] | Activity [3] | Activity [4] | AUC at 24 h [5] | Activity [6] | Time [7] | FC [8] | Activity [9] | Activity [10]
1 | COc1c(N2C[C@@H]3CCCN[C@@H]3C2)c(F)cc2c(=O)c(C(=O)O)cn(C3CC3)c12 [MOXIFLOXACIN] | 100% | 17300 ng/mL | Active | Active | 27100 ng·h/mL | Active | 24 h |  |  | 
2 | CC1(C)S[C@@H]2[C@H](NC(=O)[C@H](N)c3ccc(O)cc3)C(=O)N2[C@H]1C(=O)O [AMOXICILLIN] | 75% |  | Active |  |  |  | 12 h | 1 | Active | Active
